The values below come from ChEMBL document CHEMBL3102746, “Anticomplement monoterpenoid glucosides from the root bark of Paeonia suffruticosa” (J Nat Prod, 2014).

Structures are written as SMILES. The source made the active and inactive calls. The rule behind the calls is not given here.

Format in all cases: functional, cell-based
Experiment [1] in a line: Anticomplement activity in New Zealand White rabbit erythrocytes assessed as concentration required for 50% hemolytic inhibition by alternative pathway after 30 mins. To be noted: Oryctolagus cuniculus, Erythrocyte. In short, it runs like this:
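Samples diluted in GVB-Mg-EGTA and preincubated with 1:10 normal human serum at 37 °C for 10 min. Rabbit erythrocytes (3.0 × 10^8 cells/mL) then added for 30 min at 37 °C. Lysis read as supernatant OD at 405 nm. AP50 expressed as 50% inhibitory concentration. Heparin served as positive control.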

A short description of experiment [2]: Anticomplement activity in sheep erythrocytes in C1q-depleted serum assessed as inhibition of hemolysis by classical pathway at 0.54 mM after 30 mins compound treated in normal human serum. To be noted: Ovis aries, Erythrocyte.
Experiment [3] can be described thus: Anticomplement activity in sheep erythrocytes in C5-depleted serum assessed as inhibition of hemolysis by classical pathway at 0.54 mM after 30 mins compound treated in normal human serum. To be noted: Ovis aries, Erythrocyte.
Experiment [4] is described as follows: Anticomplement activity in sheep erythrocytes assessed as concentration required for 50% hemolytic inhibition by classical pathway after 30 mins by spectrophotometry. To be noted: Ovis aries; Erythrocyte. The method in brief: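 Sheep erythrocytes sensitized with rabbit anti-sheep erythrocyte antibodies in GVB2+. Test sample dilutions in GVB2+ preincubated with guinea pig serum (1:80) at 37 °C for 10 min, then EA added for 30 min at 37 °C. Supernatant OD read at 405 nm. Blank, 100% lysis and sample controls included. CH50 taken from mean of triplicates at each concentration. Heparin served as positive control.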

A short description of experiment [5]: Anticomplement activity in sheep erythrocytes in C9-depleted serum assessed as inhibition of hemolysis by classical pathway at 0.54 mM after 30 mins compound treated in normal human serum. To be noted: Ovis aries, Erythrocyte.
Experiment [6] is described as follows: Anticomplement activity in sheep erythrocytes in C3-depleted serum assessed as inhibition of hemolysis by classical pathway at 0.54 mM after 30 mins compound treated in normal human serum. To be noted: Ovis aries, Erythrocyte.
A short description of experiment [7]: Anticomplement activity in sheep erythrocytes in C4-depleted serum assessed as hemolysis by classical pathway at 1.09 mM after 30 mins compound treated in normal human serum. To be noted: Ovis aries, Erythrocyte.
A short description of experiment [8]: Anticomplement activity in sheep erythrocytes in C9-depleted serum assessed as hemolysis by classical pathway at 1.09 mM after 30 mins compound treated in normal human serum. To be noted: Ovis aries, Erythrocyte.
Experiment [9] is described as follows: Anticomplement activity in sheep erythrocytes in C1q-depleted serum assessed as hemolysis by classical pathway at 1.09 mM after 30 mins compound treated in normal human serum. To be noted: Ovis aries, Erythrocyte.
Experiment [10] can be described thus: Anticomplement activity in sheep erythrocytes in C2-depleted serum assessed as hemolysis by classical pathway at 1.09 mM after 30 mins compound treated in normal human serum. To be noted: Ovis aries, Erythrocyte.
Experiment [11] is described as follows: Anticomplement activity in sheep erythrocytes in C3-depleted serum assessed as hemolysis by classical pathway at 1.09 mM after 30 mins compound treated in normal human serum. To be noted: Ovis aries, Erythrocyte.
Experiment [12] is described as follows: Anticomplement activity in sheep erythrocytes in C5-depleted serum assessed as hemolysis by classical pathway at 1.09 mM after 30 mins compound treated in normal human serum. To be noted: Ovis aries, Erythrocyte.
Experiment [13] can be described thus: Anticomplement activity in sheep erythrocytes in C3-depleted serum assessed as inhibition of hemolysis by classical pathway at 0.45 mM after 30 mins compound treated in normal human serum. To be noted: Ovis aries, Erythrocyte.
Experiment [14] is described as follows: Anticomplement activity in sheep erythrocytes in C9-depleted serum assessed as inhibition of hemolysis by classical pathway at 0.45 mM after 30 mins compound treated in normal human serum. To be noted: Ovis aries, Erythrocyte.
Experiment [15] is described as follows: Anticomplement activity in sheep erythrocytes in C5-depleted serum assessed as inhibition of hemolysis by classical pathway at 0.45 mM after 30 mins compound treated in normal human serum. To be noted: Ovis aries, Erythrocyte.
A short description of experiment [16]: Anticomplement activity in sheep erythrocytes in C1q-depleted serum assessed as inhibition of hemolysis by classical pathway at 0.45 mM after 30 mins compound treated in normal human serum. To be noted: Ovis aries, Erythrocyte.

`C[C@@]12C[C@@]3(O)O[C@@H](O1)[C@]1(COC(=O)c4ccccc4)[C@@H]3C[C@]12O[C@@H]1O[C@H](COC(=O)c2cc(O)c(O)c(O)c2)[C@@H](O)[C@H](O)[C@H]1O`: in [1], the AP50 worked out at 0.32 mM. Besides, the inhibition result in experiment [2], in experiment [3] and in [6] was “Active” each time. Also, in experiment [4], the INH came out at 0.21 mM. The inhibition result in experiment [5] is “inactive”.

Turning to `COc1ccc(C(=O)OC[C@]23C4O[C@]5(OC)C[C@](C)(O4)[C@]2(O[C@@H]2O[C@H](COC(=O)c4ccccc4)[C@@H](O)[C@H](O)[C@H]2O)C[C@H]53)cc1`, the inhibition result in experiment [1] and in experiment [4] was “inactive” each time.

Consider `CO[C@H]1O[C@@]2(C)CC(=O)[C@H]3C[C@]2(O[C@@H]2O[C@H](COC(=O)c4ccccc4)[C@@H](O)[C@H](O)[C@H]2O)[C@]13COC(=O)c1ccccc1`, for which the inhibition entry in [1] and in experiment [4] was “inactive” in each case.

As for `COc1ccc(C(=O)OC[C@H]2O[C@@H](O[C@]34C[C@@H]5[C@@]6(O)C[C@]3(C)OC(O6)[C@]54COC(=O)c3ccc(O)cc3)[C@H](O)[C@@H](O)[C@@H]2O)cc1`, in [1], the AP50 was 0.97 mM. Also, the INH in experiment [4] was 0.41 mM.

Take `COc1cc(C(=O)OC[C@H]2O[C@@H](O[C@@]34C[C@H]5[C@@]3(COC(=O)c3ccccc3)[C@H]3O[C@]5(O)C[C@]4(C)O3)[C@H](O)[C@@H](O)[C@@H]2O)ccc1O`: the INH in [4] was determined as 2.02 mM.

As to `COc1ccc(C(=O)OC[C@]23C4O[C@]5(O)C[C@](C)(O4)[C@]2(O[C@@H]2O[C@H](COC(=O)c4ccccc4)[C@@H](O)[C@H](O)[C@H]2O)C[C@H]53)cc1`, the AP50 in [1] worked out at 1.6 mM. Besides, the INH in [4] worked out at 1.29 mM.

`COc1ccc(C(=O)OC[C@H]2O[C@@H](O[C@]34C[C@@H]5C(=O)C[C@]3(C)O[C@H](OC)[C@]54COC(=O)c3ccccc3)[C@H](O)[C@@H](O)[C@@H]2O)cc1`: the inhibition entry in [1] and in experiment [4] was “inactive” in each case.

As for `C[C@@]12C[C@@]3(O)O[C@@H](O1)[C@]1(COC(=O)c4ccccc4)[C@@H]3C[C@]12O[C@@H]1O[C@H](COC(=O)c2ccc(O)cc2)[C@@H](O)[C@H](O)[C@H]1O`, the INH in [4] stood at 0.52 mM.

`C[C@@]12C[C@@]3(O)O[C@@H](O1)[C@]1(COC(=O)c4ccc(O)cc4)[C@H]3C[C@@]12O[C@@H]1O[C@H](COC(=O)c2ccc(O)cc2)[C@@H](O)[C@H](O)[C@H]1O`: the AP50 in [1] was found to be 0.67 mM. In addition, the INH in experiment [4] stood at 0.34 mM.

As to `COc1ccc(C(=O)OC[C@]23[C@H]4O[C@]5(O)C[C@](C)(O4)[C@@]2(O[C@@H]2O[C@H](CO)[C@@H](O)[C@H](O)[C@H]2O)C[C@H]35)cc1`, the AP50 in [1] was determined as 3.67 mM. Also, the INH in [4] worked out at 2.67 mM.

`C[C@@]12C[C@@]3(O)O[C@@H](O1)[C@]1(COC(=O)c4ccc(O)cc4)[C@@H]3C[C@]12O[C@@H]1O[C@H](CO)[C@@H](O)[C@H](O)[C@H]1O`: in experiment [1], the AP50 came out at 3.29 mM. The INH in [4] was determined as 2.28 mM.

Turning to `CO[C@]12C[C@]3(C)O[C@H](O1)[C@]1(COC(=O)c4ccc(O)cc4)[C@H]2C[C@@]13O[C@@H]1O[C@H](CO)[C@@H](O)[C@H](O)[C@H]1O`, the inhibition entry in [1] and in experiment [4] was “inactive” each time.

As for `C[C@@]12C[C@@]3(O)OC(O1)[C@]1(COC(=O)c4ccc(O)cc4)[C@@H]3C[C@@]21O[C@@H]1O[C@H](COC(=O)c2ccccc2)[C@@H](O[C@@H]2O[C@H](CO)[C@@H](O)[C@H](O)[C@H]2O)[C@H](O)[C@H]1O`, the Activity in [7] is 89.3%; in [8] it was < 10%; in experiment [9], < 10%; in experiment [10] it was 80.1%; in experiment [11] it was < 10%; in experiment [12], < 10%. The AP50 in experiment [1] stood at 0.43 mM. The INH in experiment [4] worked out at 0.33 mM.

For the compound `C[C@@]12C[C@@]3(O)O[C@@H](O1)[C@]1(COC(=O)c4ccccc4)[C@H]3C[C@@]12O[C@@H]1O[C@H](COC(=O)c2ccccc2)[C@@H](O[C@@H]2O[C@H](CO)[C@@H](O)[C@H](O)[C@H]2O)[C@H](O)[C@H]1O`, the inhibition entry in experiment [1] was “inactive”. Further, the INH in [4] worked out at 2.29 mM.

Regarding `COc1cc(C(=O)OC[C@H]2O[C@@H](O[C@@]34C[C@H]5[C@@]3(CO)[C@H]3O[C@]5(O)C[C@]4(C)O3)[C@H](O)[C@@H](O)[C@@H]2O)ccc1O`, the AP50 in experiment [1] turned out to be 1.12 mM. Moreover, in [4], the INH amounted to 0.89 mM.

For `COc1ccc(C(=O)OC[C@H]2O[C@@H](O[C@]34C[C@@H]5[C@@]6(O)C[C@]3(C)OC(O6)[C@]54COC(=O)c3ccccc3)[C@H](O)[C@@H](O)[C@@H]2O)cc1`, the AP50 in experiment [1] worked out at 2.82 mM. In addition, the INH in experiment [4] came to 2.36 mM.

Regarding `CO[C@]12C[C@]3(C)OC(O1)[C@]1(COC(=O)c4ccccc4)[C@@H]2C[C@@]31O[C@@H]1O[C@H](COC(=O)c2ccccc2)[C@@H](O)[C@H](O)[C@H]1O`, the inhibition result in experiment [1] and in experiment [4] was “inactive” in each case.

On to `C[C@@]12C[C@@]3(O)O[C@@H](O1)[C@]1(COC(=O)c4ccc(O)cc4)[C@H]3C[C@@]12O[C@@H]1O[C@H](COC(=O)c2cc(O)c(O)c(O)c2)[C@@H](O)[C@H](O)[C@H]1O`, for which the inhibition entry in [13], in experiment [15] and in experiment [16] was “Active” each time. Further, the AP50 in experiment [1] amounted to 0.25 mM. The inhibition entry in experiment [14] was “inactive”. The INH in experiment [4] turned out to be 0.14 mM.

Consider `COc1ccc(C(=O)OC[C@@]23[C@@H](OC)O[C@@]4(C)CC(=O)[C@H]2C[C@]34O[C@@H]2O[C@H](COC(=O)c3ccccc3)[C@@H](O)[C@H](O)[C@H]2O)cc1`, for which the inhibition result in [1] and in experiment [4] was “inactive” each time.

With `C[C@@]12C[C@@]3(O)OC(O1)[C@]1(COC(=O)c4ccc(O)cc4)[C@@H]3C[C@@]21O[C@@H]1O[C@H](COC(=O)c2ccccc2)[C@@H](O)[C@H](O)[C@H]1O`, the AP50 in experiment [1] was 0.85 mM. In addition, the INH in experiment [4] came to 0.58 mM.

Take `CO[C@@H]1O[C@@]2(C)CC(=O)[C@H]3C[C@]2(O[C@@H]2O[C@H](COC(=O)c4ccccc4)[C@@H](O)[C@H](O)[C@H]2O)[C@]13COC(=O)c1ccccc1`: the inhibition entry in [1] and in experiment [4] was “inactive” each time.

As to `CO[C@H]1O[C@@]2(C)CC(=O)[C@@H]3C[C@@]2(O[C@@H]2O[C@H](CO)[C@@H](O)[C@H](O)[C@H]2O)[C@]13COC(=O)c1ccc(O)cc1`, the inhibition entry in experiment [1] and in experiment [4] was “inactive” in each case.
